According to ChEMBL document CHEMBL1156736, “Multidentate small-molecule inhibitors of vaccinia H1-related (VHR) phosphatase decrease proliferation of cervix cancer cells” (J Med Chem, 2009):
Calls of active or inactive are those of the source. The calls are words filed in the database; no cut-off is given here.

Tests used:
[1] = target: T1, Dual specificity protein phosphatase 1 (Homo sapiens, UniProt P28562); assay: Inhibition of recombinant MKP1
T1 sequence (P28562 whole entry): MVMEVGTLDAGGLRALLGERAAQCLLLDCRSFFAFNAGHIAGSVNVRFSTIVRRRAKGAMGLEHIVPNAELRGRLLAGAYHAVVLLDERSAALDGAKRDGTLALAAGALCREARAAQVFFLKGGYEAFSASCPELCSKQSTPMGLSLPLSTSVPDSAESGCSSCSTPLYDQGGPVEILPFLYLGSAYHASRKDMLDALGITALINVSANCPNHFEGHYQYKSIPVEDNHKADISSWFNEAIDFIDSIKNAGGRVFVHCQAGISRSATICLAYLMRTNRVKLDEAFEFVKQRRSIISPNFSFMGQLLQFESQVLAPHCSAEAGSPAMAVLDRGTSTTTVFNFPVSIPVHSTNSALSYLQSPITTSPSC

[2] = target: T2, M-phase inducer phosphatase 1 (Homo sapiens, UniProt P30304); assay: Inhibition of recombinant Cdc25a
T2 sequence (P30304 whole entry): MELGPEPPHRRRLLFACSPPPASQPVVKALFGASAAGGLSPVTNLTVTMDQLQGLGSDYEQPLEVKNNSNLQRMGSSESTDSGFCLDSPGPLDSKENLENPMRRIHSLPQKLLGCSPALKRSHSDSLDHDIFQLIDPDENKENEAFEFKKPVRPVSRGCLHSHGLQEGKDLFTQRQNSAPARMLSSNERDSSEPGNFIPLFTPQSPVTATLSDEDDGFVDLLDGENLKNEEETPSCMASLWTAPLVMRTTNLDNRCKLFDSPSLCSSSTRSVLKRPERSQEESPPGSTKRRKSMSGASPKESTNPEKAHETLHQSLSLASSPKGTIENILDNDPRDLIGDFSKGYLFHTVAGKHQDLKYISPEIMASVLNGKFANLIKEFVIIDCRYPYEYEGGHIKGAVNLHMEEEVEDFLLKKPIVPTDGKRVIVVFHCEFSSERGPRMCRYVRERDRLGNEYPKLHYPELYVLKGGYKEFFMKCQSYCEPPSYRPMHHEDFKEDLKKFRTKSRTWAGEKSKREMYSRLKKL

[3] = target: T3, Tyrosine-protein phosphatase non-receptor type 7 (Homo sapiens, UniProt P35236); assay: Inhibition of recombinant HePTP
T3 sequence (P35236 whole entry): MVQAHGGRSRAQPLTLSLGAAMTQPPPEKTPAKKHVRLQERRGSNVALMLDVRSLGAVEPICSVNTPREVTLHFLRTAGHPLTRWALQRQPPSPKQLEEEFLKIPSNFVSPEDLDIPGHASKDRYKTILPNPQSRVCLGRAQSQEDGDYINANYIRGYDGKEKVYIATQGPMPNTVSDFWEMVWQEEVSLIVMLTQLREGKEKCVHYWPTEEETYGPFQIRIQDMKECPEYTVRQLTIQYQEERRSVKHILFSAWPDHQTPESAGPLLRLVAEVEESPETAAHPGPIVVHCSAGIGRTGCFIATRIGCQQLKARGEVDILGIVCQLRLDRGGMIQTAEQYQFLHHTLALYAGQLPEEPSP

[4] = target: T4, Receptor-type tyrosine-protein phosphatase C (Homo sapiens, UniProt P08575); assay: Inhibition of recombinant CD45
T4 sequence (P08575 whole entry): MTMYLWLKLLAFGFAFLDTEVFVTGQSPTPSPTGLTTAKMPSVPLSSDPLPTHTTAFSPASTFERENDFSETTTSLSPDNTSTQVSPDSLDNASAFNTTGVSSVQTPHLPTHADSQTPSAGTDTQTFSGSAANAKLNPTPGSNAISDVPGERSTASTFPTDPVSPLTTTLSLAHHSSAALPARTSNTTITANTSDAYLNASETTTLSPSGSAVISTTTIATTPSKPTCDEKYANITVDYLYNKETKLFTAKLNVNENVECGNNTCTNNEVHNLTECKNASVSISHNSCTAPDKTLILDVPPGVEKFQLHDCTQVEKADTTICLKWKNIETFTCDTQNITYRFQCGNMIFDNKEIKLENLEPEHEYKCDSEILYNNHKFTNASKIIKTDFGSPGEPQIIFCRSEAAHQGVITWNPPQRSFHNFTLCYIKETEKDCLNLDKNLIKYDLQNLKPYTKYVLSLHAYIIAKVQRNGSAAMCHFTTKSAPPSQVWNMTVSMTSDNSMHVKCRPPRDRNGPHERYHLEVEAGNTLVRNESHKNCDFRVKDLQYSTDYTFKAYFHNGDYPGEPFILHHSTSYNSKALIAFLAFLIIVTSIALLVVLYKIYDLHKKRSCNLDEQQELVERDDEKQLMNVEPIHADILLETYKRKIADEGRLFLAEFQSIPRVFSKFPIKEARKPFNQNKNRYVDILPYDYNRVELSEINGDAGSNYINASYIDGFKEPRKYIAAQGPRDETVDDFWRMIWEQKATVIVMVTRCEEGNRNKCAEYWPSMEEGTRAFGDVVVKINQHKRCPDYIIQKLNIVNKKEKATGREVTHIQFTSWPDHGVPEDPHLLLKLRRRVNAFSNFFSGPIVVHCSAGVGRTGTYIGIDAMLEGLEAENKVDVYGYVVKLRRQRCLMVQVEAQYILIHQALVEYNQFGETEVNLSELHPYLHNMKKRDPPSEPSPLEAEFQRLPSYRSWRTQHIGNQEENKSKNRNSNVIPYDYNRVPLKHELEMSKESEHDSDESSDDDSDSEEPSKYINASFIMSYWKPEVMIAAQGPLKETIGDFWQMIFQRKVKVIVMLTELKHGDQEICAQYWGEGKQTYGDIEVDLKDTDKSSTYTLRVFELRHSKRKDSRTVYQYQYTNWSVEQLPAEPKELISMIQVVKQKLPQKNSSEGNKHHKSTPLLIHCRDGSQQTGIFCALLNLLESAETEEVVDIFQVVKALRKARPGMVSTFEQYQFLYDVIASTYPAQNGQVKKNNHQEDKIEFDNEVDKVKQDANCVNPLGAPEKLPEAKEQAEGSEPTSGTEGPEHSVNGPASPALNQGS

[5] = target: T5, Tyrosine-protein phosphatase non-receptor type 1 (Homo sapiens, UniProt P18031); assay: Inhibition of recombinant PTP1B
T5 sequence (P18031 whole entry): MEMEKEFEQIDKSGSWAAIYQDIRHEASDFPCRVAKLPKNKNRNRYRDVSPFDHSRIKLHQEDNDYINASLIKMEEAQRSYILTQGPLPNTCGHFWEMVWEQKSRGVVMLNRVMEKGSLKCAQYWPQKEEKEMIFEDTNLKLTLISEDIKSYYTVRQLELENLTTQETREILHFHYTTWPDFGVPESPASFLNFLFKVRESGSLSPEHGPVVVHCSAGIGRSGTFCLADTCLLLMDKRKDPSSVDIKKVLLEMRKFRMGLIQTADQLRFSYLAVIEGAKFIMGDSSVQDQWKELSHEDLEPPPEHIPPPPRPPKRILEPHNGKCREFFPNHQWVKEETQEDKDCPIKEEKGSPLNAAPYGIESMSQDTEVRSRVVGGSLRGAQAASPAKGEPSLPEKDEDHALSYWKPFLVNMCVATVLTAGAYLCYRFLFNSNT

[6] = target: Dual specificity protein phosphatase 3 (Homo sapiens, UniProt P51452); assay: Inhibition of recombinant vaccina H1-related phosphatase
Chain of Dual specificity protein phosphatase 3 (P51452 whole entry): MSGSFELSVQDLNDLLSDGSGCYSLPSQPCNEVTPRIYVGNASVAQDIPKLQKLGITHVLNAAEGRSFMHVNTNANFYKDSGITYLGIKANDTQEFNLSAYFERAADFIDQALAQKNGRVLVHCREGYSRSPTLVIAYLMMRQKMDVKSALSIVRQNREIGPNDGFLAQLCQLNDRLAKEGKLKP

HeLa [7] = assay: Antiproliferative activity against human HeLa cells at 20 uM after 24 hrs by Trypan blue assay; format: functional
Outline: (§1)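 10^5 cells (HeLa in DMEM/10% FCS; primary normal keratinocytes from hysterectomy tissue, trypsin-EDTA dispersed, in K-SFM with EGF, pituitary hormone) treated 24 h with 20 μM inhibitor or DMSO; trypsinized and counted with trypan blue in a counting chamber; cell numbers as percentage of DMSO control; mean ± SD, three independent experiments.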

HeLa [8] = assay: Antiproliferative activity against human HeLa cells at 20 uM after 24 hrs by [3H]thymidine incorporation assay relative to control; format: functional
Outline: (§2)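 5×10^4 cells in DMEM complete medium exposed 24 h to 20 μM inhibitor or DMSO vehicle; [3H]thymidine ([…]) added for final 4 h, cells harvested onto glass fiber filters, radioactivity by scintillation counting; expressed relative to DMSO control; mean ± SD of three independent experiments.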

Ca-Ski [9] = assay: Antiproliferative activity against human CaSki cells at 20 uM after 24 hrs by [3H]thymidine incorporation assay relative to control; format: functional; outline: as §2
HeLa [10] = assay: Induction of apoptosis in human HeLa cells assessed as apoptotic cells at 20 uM after 24 hrs by annexin V/propidium iodide based flow cytometry; format: functional, cell-based
Outline: (§3)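 10^5 cells in DMEM/10% FCS incubated 24 h with 20 μM inhibitor or DMSO, trypsinized; half of cells stained with AnnexinV-FITC and propidium iodide, analysed by flow cytometry; live cells taken as AnnexinV- and PI-negative; mean ± SD from three independent experiments.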

Ca-Ski [11] = assay: Induction of apoptosis in human CaSki cells assessed as apoptotic cells at 20 uM after 24 hrs by annexin V/propidium iodide based flow cytometry; format: functional, cell-based; outline: as §3
Keratinocyte = assay: Cytotoxicity against human keratinocytes at 20 uM after 24 hrs by Trypan blue assay; format: functional, cell-based; outline: as §1

## O=C1/C(=C/c2cn(-c3ccccc3)nc2-c2ccc(OCc3ccccc3Cl)cc2)SC(=S)N1CCS(=O)(=O)O
[1]
  IC50: 0.47 µM
[2]
  IC50: 3.4 µM
[3]
  IC50: 1.2 µM
[4]
  IC50: 0.3 µM
[5]
  IC50: 0.59 µM
[6]
  IC50: 0.071 µM
HeLa [7]
  Activity: Active
HeLa [8]
  Activity: <=30%
Ca-Ski [9]
  Activity: >50%
HeLa [10]
  Activity: inactive
Ca-Ski [11]
  Activity: inactive

## O=C1/C(=C/c2cn(-c3ccccc3)nc2-c2ccc(S(=O)(=O)N3CCCCC3)cc2)SC(=S)N1CCS(=O)(=O)O
[1]
  IC50: 2.8 µM
[2]
  IC50: > 10 µM
[3]
  IC50: 2.4 µM
[4]
  IC50: 1.8 µM
[5]
  IC50: 2.2 µM
HeLa [7]
  Activity: Active
HeLa [8]
  Activity: <=30%
Ca-Ski [9]
  Activity: >50%

## O=C1/C(=C/c2cn(-c3ccccc3)nc2-c2ccc(OCc3ccccc3)cc2)SC(=S)N1CCS(=O)(=O)O
[3]
  IC50: 1.5 µM
[5]
  IC50: 1.8 µM
HeLa [7]
  Activity: Active
HeLa [8]
  Activity: <=30%
Ca-Ski [9]
  Activity: >50%

## O=C1/C(=C/c2cn(-c3ccccc3)nc2-c2ccc(OCc3ccc(Cl)cc3)cc2)SC(=S)N1CCS(=O)(=O)O
[2]
  IC50: 2.4 µM
Keratinocyte
  Activity: Not toxic
HeLa [7]
  Activity: Active
HeLa [8]
  Activity: <=30%
Ca-Ski [9]
  Activity: >50%

## O=C1/C(=C/c2cn(-c3ccccc3)nc2-c2ccc(OCc3ccccc3F)cc2)SC(=S)N1CCS(=O)(=O)O
[1]
  IC50: 0.52 µM
[2]
  IC50: 2.8 µM
[3]
  IC50: 0.87 µM
[4]
  IC50: 0.5 µM
[5]
  IC50: 0.42 µM
HeLa [7]
  Activity: >50%
HeLa [8]
  Activity: 58%
Ca-Ski [9]
  Activity: 74%
HeLa [10]
  Activity: inactive
Ca-Ski [11]
  Activity: inactive
